Experimental data from ChEMBL document CHEMBL4028864 (J Med Chem, 2017).

Assays:
[1] = target: Polyamine deacetylase HDAC10 (Homo sapiens, UniProt Q969S8); experiment: Inhibition of human HDAC10 using fluorogenic peptide from p53 residues 379 to 382 as substrate in presence of ATP
In short: (§1)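 HDAC enzyme inhibition was run by a contract laboratory.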

[2] = system: HCT-116; experiment: Antiproliferative activity against human HCT116 cells after 72 hrs by MTT assay; type: functional, cell-based; conditions: HCT-116, 72 h
[3] = Clearance in Wistar rat at 1 mg/kg, iv by LC-MS/MS analysis; type: ADME, organism-based; conditions: in vivo
In short: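 Wistar rats given a single 1 mg/kg iv dose. Plasma concentration–time profiles were plotted as mean ± SEM and sampled through 24 h postdose. Values were taken from the iv profile.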

[4] = target: Histone deacetylase 11 (Homo sapiens, UniProt Q96DB2); experiment: Inhibition of C-terminal His tagged human recombinant HDAC11 (1 to 347 residues) expressed in Baculovirus infected insect cells in presence of ATP; in short: as §1
[5] = target: Inhibitor of nuclear factor kappa-B kinase subunit beta (Homo sapiens) (UniProt O14920); experiment: Inhibition of wild type human IKKbeta (M1 to S756 residues) expressed in mammalian cells assessed as residual activity at 1 uM by KINOMEscan assay relative to control; type: cell-based
[6] = Cytotoxicity against human AC10 cells assessed as cell viability at 100 uM after 24 hrs by CellTiter-Glo assay relative to control; type: cell-based; conditions: read-out: Activity
In short: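 AC10 human cardiomyocytes seeded at 5000 cells/well the day before treatment. Cells were exposed for 24 h at 37 °C to a range of 0.315–100 μM final (0.5% DMSO). Viability was read by CellTiter-Glo luminescence.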

[7] = target: Histone deacetylase 2 (Homo sapiens, UniProt Q92769); experiment: Inhibition of C-terminal GST tagged human recombinant HDAC2 (1 to 488 residues) expressed in Baculovirus infected insect cells in presence of ATP; in short: as §1
[8] = target: T1, Protein deacetylase HDAC6 (Homo sapiens, UniProt Q9UBN7); experiment: Inhibition of N-terminal GST tagged human HDAC6 (1 to 1215 residues) expressed in baculovirus infected insect cells using RHKKAc as substrate in presence of ATP
T1 sequence (Q9UBN7 whole entry): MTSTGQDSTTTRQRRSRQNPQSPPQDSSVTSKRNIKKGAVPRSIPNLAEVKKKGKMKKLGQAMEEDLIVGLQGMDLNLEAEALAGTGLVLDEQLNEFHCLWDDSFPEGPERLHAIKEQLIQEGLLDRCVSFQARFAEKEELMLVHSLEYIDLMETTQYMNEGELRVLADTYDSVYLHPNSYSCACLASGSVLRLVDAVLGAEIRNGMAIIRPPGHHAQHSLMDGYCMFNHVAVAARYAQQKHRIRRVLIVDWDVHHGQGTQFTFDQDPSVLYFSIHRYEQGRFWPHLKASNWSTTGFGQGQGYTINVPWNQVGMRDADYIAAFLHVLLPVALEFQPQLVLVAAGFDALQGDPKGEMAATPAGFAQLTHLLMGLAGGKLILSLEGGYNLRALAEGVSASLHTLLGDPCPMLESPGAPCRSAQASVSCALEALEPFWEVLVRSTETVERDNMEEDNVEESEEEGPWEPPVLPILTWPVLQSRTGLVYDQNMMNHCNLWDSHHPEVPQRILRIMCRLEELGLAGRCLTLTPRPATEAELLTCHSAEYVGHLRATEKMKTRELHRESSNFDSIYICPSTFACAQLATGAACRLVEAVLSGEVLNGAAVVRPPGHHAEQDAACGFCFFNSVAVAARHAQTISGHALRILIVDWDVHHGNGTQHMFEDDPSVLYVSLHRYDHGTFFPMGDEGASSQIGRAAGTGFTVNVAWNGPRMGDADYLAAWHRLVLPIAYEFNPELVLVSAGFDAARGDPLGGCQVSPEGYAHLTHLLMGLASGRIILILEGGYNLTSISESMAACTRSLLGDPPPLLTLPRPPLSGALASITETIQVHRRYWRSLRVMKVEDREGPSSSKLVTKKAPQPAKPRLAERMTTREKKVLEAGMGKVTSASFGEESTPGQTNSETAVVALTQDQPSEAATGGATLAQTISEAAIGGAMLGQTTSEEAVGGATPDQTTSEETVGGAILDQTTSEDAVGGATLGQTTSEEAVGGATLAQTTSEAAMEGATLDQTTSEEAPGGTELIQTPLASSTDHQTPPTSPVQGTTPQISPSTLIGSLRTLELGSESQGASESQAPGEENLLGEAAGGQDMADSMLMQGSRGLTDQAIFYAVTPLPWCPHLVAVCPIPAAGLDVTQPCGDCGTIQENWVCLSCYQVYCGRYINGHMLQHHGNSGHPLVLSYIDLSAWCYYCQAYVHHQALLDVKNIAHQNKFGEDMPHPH

Chain of Polyamine deacetylase HDAC10 (Q969S8 whole entry, the tested form may be a part): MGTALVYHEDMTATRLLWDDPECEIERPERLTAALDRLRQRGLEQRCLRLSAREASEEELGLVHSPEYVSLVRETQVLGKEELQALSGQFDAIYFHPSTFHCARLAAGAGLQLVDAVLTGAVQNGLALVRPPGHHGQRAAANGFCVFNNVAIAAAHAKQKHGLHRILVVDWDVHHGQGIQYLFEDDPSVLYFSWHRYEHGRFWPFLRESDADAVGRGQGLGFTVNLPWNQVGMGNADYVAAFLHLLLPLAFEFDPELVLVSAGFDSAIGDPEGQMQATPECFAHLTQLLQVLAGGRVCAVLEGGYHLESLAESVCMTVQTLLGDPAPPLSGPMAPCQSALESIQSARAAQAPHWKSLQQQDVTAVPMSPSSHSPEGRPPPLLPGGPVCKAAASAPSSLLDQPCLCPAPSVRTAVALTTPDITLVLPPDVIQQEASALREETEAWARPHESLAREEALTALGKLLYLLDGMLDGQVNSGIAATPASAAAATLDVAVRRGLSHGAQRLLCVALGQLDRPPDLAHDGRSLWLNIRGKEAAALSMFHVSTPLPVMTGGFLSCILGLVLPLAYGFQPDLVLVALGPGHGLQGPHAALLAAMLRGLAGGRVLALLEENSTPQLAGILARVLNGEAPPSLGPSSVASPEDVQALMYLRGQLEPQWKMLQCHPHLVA
Chain of Inhibitor of nuclear factor kappa-B kinase subunit beta (Homo sapiens) (O14920 whole entry, the tested form may be a part): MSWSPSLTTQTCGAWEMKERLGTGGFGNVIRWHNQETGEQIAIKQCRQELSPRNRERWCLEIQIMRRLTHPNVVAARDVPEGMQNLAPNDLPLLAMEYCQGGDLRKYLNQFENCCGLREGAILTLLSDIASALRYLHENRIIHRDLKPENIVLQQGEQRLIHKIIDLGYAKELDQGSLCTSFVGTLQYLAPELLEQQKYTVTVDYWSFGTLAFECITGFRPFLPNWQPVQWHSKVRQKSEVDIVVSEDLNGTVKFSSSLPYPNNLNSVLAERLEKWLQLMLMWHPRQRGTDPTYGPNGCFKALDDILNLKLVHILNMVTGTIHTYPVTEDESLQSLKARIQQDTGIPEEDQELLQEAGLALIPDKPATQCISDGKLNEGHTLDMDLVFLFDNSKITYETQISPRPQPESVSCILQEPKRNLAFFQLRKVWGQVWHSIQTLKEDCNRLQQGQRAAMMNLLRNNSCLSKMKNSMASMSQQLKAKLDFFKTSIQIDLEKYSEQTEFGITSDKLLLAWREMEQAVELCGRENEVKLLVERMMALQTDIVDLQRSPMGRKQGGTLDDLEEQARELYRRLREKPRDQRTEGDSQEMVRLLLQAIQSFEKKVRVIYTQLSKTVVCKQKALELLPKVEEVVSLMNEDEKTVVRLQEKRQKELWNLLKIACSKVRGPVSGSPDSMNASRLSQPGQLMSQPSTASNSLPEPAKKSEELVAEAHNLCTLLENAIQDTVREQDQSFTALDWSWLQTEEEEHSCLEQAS
Chain of Histone deacetylase 2 (Q92769 whole entry, the tested form may be a part): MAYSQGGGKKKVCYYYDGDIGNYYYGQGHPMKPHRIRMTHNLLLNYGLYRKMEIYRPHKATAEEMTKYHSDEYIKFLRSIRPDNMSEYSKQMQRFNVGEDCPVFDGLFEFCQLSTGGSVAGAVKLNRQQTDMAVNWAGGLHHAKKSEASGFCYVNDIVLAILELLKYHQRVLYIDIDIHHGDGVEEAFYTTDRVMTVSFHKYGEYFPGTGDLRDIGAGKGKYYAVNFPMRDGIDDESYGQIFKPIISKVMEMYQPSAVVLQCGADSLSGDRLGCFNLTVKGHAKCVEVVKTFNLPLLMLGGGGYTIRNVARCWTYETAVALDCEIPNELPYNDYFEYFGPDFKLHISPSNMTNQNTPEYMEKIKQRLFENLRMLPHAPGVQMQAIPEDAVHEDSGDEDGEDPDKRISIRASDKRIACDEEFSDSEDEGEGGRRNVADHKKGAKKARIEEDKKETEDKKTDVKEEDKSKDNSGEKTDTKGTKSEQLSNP
Chain of Histone deacetylase 11 (Q96DB2 whole entry, the tested form may be a part): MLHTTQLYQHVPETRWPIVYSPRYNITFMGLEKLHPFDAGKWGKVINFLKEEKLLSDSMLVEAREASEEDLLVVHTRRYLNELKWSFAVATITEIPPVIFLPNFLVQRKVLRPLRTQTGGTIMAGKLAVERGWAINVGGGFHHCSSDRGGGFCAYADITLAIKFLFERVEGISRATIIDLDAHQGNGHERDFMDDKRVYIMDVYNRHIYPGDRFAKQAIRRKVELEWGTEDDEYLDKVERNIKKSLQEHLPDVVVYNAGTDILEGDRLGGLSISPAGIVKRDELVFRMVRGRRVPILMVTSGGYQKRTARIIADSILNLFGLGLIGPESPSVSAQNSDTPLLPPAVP

## O=C(CCCCCCn1cc(-c2ncnc3[nH]ccc23)cn1)NO
[1]
  IC50: 19 nM
[2]
  IC50: 2320 nM
[3]
  clearance: 95.1 mL/min/kg
[4]
  IC50: 31 nM
[5]
  Activity: 30%
[6]
  viability at 24 h, 100 µM: 56%
[7]
  IC50: 5.8 nM
[8]
  IC50: 1.4 nM
